{"data": "Assay results collected from several papers", "KCNA1": "Potassium voltage-gated channel subfamily A member 1 (KCNA1, Homo sapiens, UniProt Q09470)"}
{"SMILES": "CC(=O)c1c(C)c2cnc(Nc3ccc(N4CCNCC4)cn3)nc2n(C2CCCC2)c1=O", "target": "Cyclin-dependent kinase 3 (CDK3, Homo sapiens, UniProt Q00526)", "test": "enzyme activity, inhibitor, ADP detection", "conditions": "1 µM", "endpoint": "activity vs control", "result": "90%"}
{"SMILES": "C=CC(=O)N1CCC(COCC(=O)N2CCN(c3nc(-c4cnc(N)nc4C(F)F)nc(N4CCOC[C@@H]4C)n3)CC2)CC1", "target": "Serine/threonine-protein kinase SBK1 (SBK1, Homo sapiens, UniProt Q52WX2)", "test": "binding, competition with immobilised ligand", "conditions": "1 µM", "endpoint": "remaining binding", "result": "100%"}
{"SMILES": "COc1ccc(S(=O)(=O)N(CC(=O)NO)CC(C)C)cc1", "target": "Collagenase 3 (MMP13, Homo sapiens, UniProt P45452)", "test": "enzyme activity, inhibitor", "conditions": "0.5 µM", "endpoint": "inhibition", "result": "51.2%"}
{"SMILES": "COc1cc(-c2cncc3c2CN(C)Cc2cc(N4CCNCC4)ccc2-3)cc(OC)c1OC", "target": "Insulin receptor (INSR, Homo sapiens, UniProt P06213)", "test": "enzyme activity, inhibitor", "conditions": "1 µM", "endpoint": "remaining activity", "result": "107%"}
{"SMILES": "CNCCCC12CCC(c3ccccc31)c1ccccc12", "target": "KCNA1", "test": "ion current, inhibitor, patch clamp", "conditions": "3 µM", "endpoint": "inhibition", "result": "2.68%"}
{"SMILES": "Cc1cc([C@@H](C)Nc2ccccc2C(=O)O)c2nc(N3CCC(F)(F)CC3)c(C#N)c(=O)n2c1", "target": "RAF proto-oncogene serine/threonine-protein kinase (RAF1, Homo sapiens, UniProt P04049)", "test": "binding, competition with immobilised ligand", "conditions": "10 µM", "endpoint": "remaining binding", "result": "90%"}
{"SMILES": "CC(C)NCC(O)COc1cccc2ccccc12 (stereo not drawn)", "target": "KCNA1", "test": "ion current, inhibitor, patch clamp", "conditions": "30 µM", "endpoint": "inhibition", "result": "37.8%"}
{"SMILES": "O=C(O)CNc1cccc(CN(Cc2ccc(-n3cccn3)cc2)S(=O)(=O)c2cccnc2)n1", "target": "Prostaglandin E2 receptor EP2 subtype (PTGER2, Homo sapiens, UniProt P43116)", "test": "ligand displacement, radioligand", "conditions": "10 µM", "endpoint": "inhibition", "result": "95%"}
{"SMILES": "O=C1NC(=O)C(c2ccccc2)(c2ccccc2)N1", "target": "KCNA1", "test": "ion current, inhibitor, patch clamp", "conditions": "10 µM", "endpoint": "inhibition", "result": "13.2%"}
{"SMILES": "CNc1ncc2c(/C=C/C(=O)N3CCC(OC)CC3)nn(Cc3cccc(C(F)(F)F)c3)c2n1", "target": "Serine/threonine-protein kinase 38-like (STK38L, Homo sapiens, UniProt Q9Y2H1)", "test": "enzyme activity, inhibitor, radiometric", "conditions": "1 µM", "endpoint": "remaining activity", "result": "90%"}
{"SMILES": "Nc1c(Br)cc(Br)cc1CN[C@H]1CC[C@H](O)CC1", "target": "KCNA1", "test": "ion current, inhibitor, patch clamp", "conditions": "30 µM", "endpoint": "inhibition", "result": "16.8%"}
{"SMILES": "CC[C@H](C)[C@H](NC(=O)[C@H](CCC(N)=O)NC(=O)[C@H](CCCNC(=N)N)NC(=O)[C@H](CO)NC(=O)[C@H](Cc1c[nH]cn1)NC(=O)[C@@H]1CCCN1C(=O)[C@H](C)NC(=O)[C@H](CO)NC(=O)[C@H](CC(C)C)NC(=O)CNC(=O)[C@@H]1CCCN1C(=O)[C@H](CCC(N)=O)NC(=O)[C@H](CCC(N)=O)NC(=O)[C@H](CCCNC(=N)N)NC(=O)[C@H](CO)NC(=O)CNC(=O)[C@H](CO)NC(=O)[C@H](CO)NC(=O)[C@H](CCC(=O)O)NC(=O)[C@@H]1CCCN1C(=O)[C@@H]1CCCN1C(=O)[C@@H]1CCCN1C(=O)[C@H](CO)NC(=O)[C@H](CC(C)C)NC(=O)[C@H](CO)NC(=O)[C@@H](NC(=O)CN)[C@@H](C)O)C(=O)N1CCC[C@H]1C(=O)N[C@@H](C)C(=O)N1CCC[C@H]1C(=O)N[C@@H](CCC(N)=O)C(=O)NCC(=O)N[C@@H](C)C(=O)N[C@H](C(=O)N[C@@H](CC(C)C)C(=O)N[C@H](C(=O)N[C@@H](CCC(N)=O)C(=O)N[C@@H](CCCNC(=N)N)C(=O)N[C@@H](CCC(=O)O)C(=O)N[C@@H](CCCCN)C(=O)N[C@@H](CC(=O)O)C(=O)N[C@@H](CC(C)C)C(=O)N1CCC[C@H]1C(=O)N[C@@H](CC(N)=O)C(=O)N[C@@H](Cc1ccc(O)cc1)C(=O)N[C@@H](CC(N)=O)C(=O)N[C@@H](Cc1c[nH]c2ccccc12)C(=O)N[C@@H](CC(N)=O)C(=O)N[C@@H](CO)C(=O)N[C@@H](Cc1ccccc1)C(=O)NCC(=O)N[C@@H](CC(C)C)C(=O)N[C@@H](CCCNC(=N)N)C(=O)N[C@@H](Cc1ccccc1)C(N)=O)C(C)C)C(C)C", "target": "KiSS-1 receptor (KISS1R, Homo sapiens, UniProt Q969F8, Y302A)", "test": "inositol phosphate, agonist", "test system": "HEK293", "endpoint": "Emax", "result": "94.9%"}
